According to ChEMBL document CHEMBL1817588, “Design and synthesis of 1,3-biarylsulfanyl derivatives as new anti-breast cancer agents” (Bioorg Med Chem, 2011):
Active and inactive are the calls of the source. No cut-off for these calls is given here.

Tests used:
MCF7 [1] = assay: Antiproliferative activity against human MCF7 cells expressing estrogen receptor after 48 hrs by MTT assay; assay type: functional, cell-based; conditions: MCF7, 48 h
Outline: (§1)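 Cells seeded at 1×10^4/well in DMEM with 10% FBS for 24 h at 37 °C, then exposed to compounds for 48 h. MTT (5 mg/mL) added for 4 h. Formazan dissolved in DMSO and absorbance read at 540 nm. Routine culture used DMEM with 10% FBS, 5% CO2, reduced to 2% FBS for growth inhibition.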

Ishikawa [2] = assay: Antiproliferative activity against human Ishikawa cells expressing estrogen receptor after 48 hrs by MTT assay; assay type: functional, cell-based; outline: as §1
MDA-MB-231 [3] = assay: Antiproliferative activity against estrogen receptor-deficient human MDA-MB-231 cells […] after 48 hrs by MTT assay; assay type: functional, cell-based; conditions: MDA-MB-231, 48 h; outline: as §1
MCF7 [4] = assay: Antiproliferative activity against human MCF7 cells expressing estrogen receptor at 50 uM after 48 hrs by MTT assay; assay type: functional, cell-based
Ishikawa [5] = assay: Antiproliferative activity against human Ishikawa cells expressing estrogen receptor at 50 uM after 48 hrs by MTT assay; assay type: functional, cell-based
MDA-MB-231 [6] = assay: Antiproliferative activity against estrogen receptor-deficient human MDA-MB-231 cells […] at 50 uM after 48 hrs by MTT assay; assay type: functional, cell-based
Bone [7] = assay: Antiosteoporotic activity in Sprague-Dawley rat [45Ca] pre-labeled bone assessed as inhibition of PTH-induced bone resorption after 96 hrs
Bone [8] = assay: Antiosteoporotic activity in Sprague-Dawley rat [45Ca] pre-labeled bone assessed as inhibition of PTH-induced bone resorption after 96 hrs relative to control
HEK293 [9] = assay: Antiproliferative activity against human HEK293 cells after 48 hrs by MTT assay; assay type: cell-based; conditions: HEK293, 48 h; outline: as §1
Rattus norvegicus [10] = species: Rattus norvegicus; assay: Displacement of [3H]-estradiol from estrogen receptor in rat uteri after 18 hrs by scintillation counting relative to 17beta-estradiol
Outline: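 Cytosol from uteri of immature 20–21-day-old rats, in TEA buffer pH 7.4 (10 mM Tris, 1.5 mM EDTA, 0.02% azide). Incubated in triplicate with fixed 3H-estradiol ± competitor (DMF ≤5% final) for 18 h at 4 °C. Free ligand removed with dextran-coated charcoal (15 min, 800g 10 min), then supernatant counted. RBA taken at 50% inhibition from the bound-versus-log concentration plot.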

Rattus norvegicus [11] = assay: Estrogenic activity in Sprague-Dawley rat assessed as increase in uterine weight administered as po daily once for 3 days relative to control; assay type: functional; design: concentration or dose not given beside the values
Outline: (§2)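 Immature female Sprague-Dawley rats given oral dosing once daily for 3 days on days 28–30 of age. Antiestrogenic arm co-dosed ethynylestradiol 0.02 mg/kg in 10% ethanol-water. Autopsy 24 h after last dose (day 31). Uterus excised, blotted and weighed, with vaginal opening and cornification also scored. Inhibition computed as (E − T)×100/E versus ethynylestradiol alone. Estrogenic gain expressed as percent increase over vehicle control.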

Rattus norvegicus [12] = assay: Antiestrogenic activity in Sprague-Dawley rat assessed as inhibition of uterine weight gain administered as po daily once for 3 days relative to 17alpha-ethynylestradiol; assay type: functional; outline: as §2
Rattus norvegicus [13] = assay: Antiimplantation activity in Sprague-Dawley albino rat at 20 mg/kg, po after 10 days; assay type: functional
Outline: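 Sperm-positive adult Sprague-Dawley females (180–220 g) mated with proven-fertile males. Compounds given orally as a gum acacia suspension on days 1–5 post-coitum, 5–7 animals per group. Vehicle-only group served as control.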

HEK293 [14] = assay: Antiproliferative activity against human HEK293 cells at 50 uM after 48 hrs by MTT assay; assay type: cell-based; conditions: hek293, 48 h

| SMILES | IC50 (MCF7 [1]) | IC50 (MDA-MB-231 [3]) | IC50 (Ishikawa [2]) | Activity (Ishikawa [5]) | further results |
| --- | --- | --- | --- | --- | --- |
| O=C(CC(Sc1ccc(Cl)cc1)c1ccccc1)c1ccc([N+](=O)[O-])cc1 (centres undefined) | 25 µM | 29 µM | 21 µM |  |  |
| O=C(CC(Sc1ccc(Cl)cc1)c1ccccc1)c1ccccc1 (centres undefined) |  |  |  | inactive | Activity (MCF7 [4]): inactive; Activity (MDA-MB-231 [6]): inactive |
| O=C(c1ccc(OCCN2CCCCC2)cc1)c1c(-c2ccc(O)cc2)sc2cc(O)ccc12 [RALOXIFENE] |  |  |  |  | T/C (Bone [7]): 0.62; inhibition (INH) (Bone [8]): 38% |
| CCSC(CC(=O)c1ccc(OC)cc1)c1ccc(OC)cc1 (centres undefined) | 27 µM |  |  | inactive | Activity (MDA-MB-231 [6]): inactive |
| Cc1ccc(C(CC(=O)c2cccc(Cl)c2)Sc2ccccc2)cc1 (centres undefined) | 25 µM | 36 µM | 28 µM |  |  |
| CCSC(CC(=O)c1ccccc1)c1ccc(O)cc1 (centres undefined) |  |  |  | inactive | Activity (MCF7 [4]): inactive; Activity (MDA-MB-231 [6]): inactive |
| O=C(O)CCSC(CC(=O)c1ccccc1)c1ccccc1 (centres undefined) |  | 42 µM | 23 µM |  | Activity (MCF7 [4]): inactive |
| O=C(CC(Sc1ccc(O)cc1)c1ccc(O)cc1)c1ccc(OCCN2CCCC2)cc1 (centres undefined) | 25 µM | > 50 µM | 17.3 µM |  | IC50 (HEK293 [9]): 28.7 µM; RBA (Rattus norvegicus [10]): 5.15%; Activity (Rattus norvegicus [11]): 111%; inhibition (INH) (Rattus norvegicus [12]): 24%; Activity (Rattus norvegicus [13]): inactive; T/C (Bone [7]): 0.934; inhibition (INH) (Bone [8]): 6.6% |
| Cc1ccc(SC(CC(=O)c2cccc(Cl)c2)c2ccc(C)cc2)cc1 (centres undefined) | 27 µM | 41 µM |  | inactive |  |

Now from value to compound, other results behind:

| IC50 (MCF7 [1]) | IC50 (MDA-MB-231 [3]) | SMILES | IC50 (Ishikawa [2]) | Activity (Ishikawa [5]) | further results |
| --- | --- | --- | --- | --- | --- |
| 30 µM | 48 µM | O=C(CC(Sc1ccccc1)c1ccccc1)c1ccc2ccccc2c1 (centres undefined) | 26 µM |  |  |
| 24 µM |  | CCSC(CC(=O)c1ccccc1)c1ccc(OC)cc1 (centres undefined) |  | inactive | Activity (MDA-MB-231 [6]): inactive |
| 27 µM | 38 µM | CCSC(CC(=O)c1ccc(OCCN(C)C)cc1)c1ccccc1 (centres undefined) |  | inactive | IC50 (HEK293 [9]): 32.8 µM; RBA (Rattus norvegicus [10]): 0.246%; Activity (Rattus norvegicus [11]): 212%; inhibition (INH) (Rattus norvegicus [12]): 4%; Activity (Rattus norvegicus [13]): inactive; T/C (Bone [7]): 0.944; inhibition (INH) (Bone [8]): 5.6% |
|  | 44 µM | O=C(CC(Sc1ccc([N+](=O)[O-])cc1)c1ccccc1)c1ccccc1 (centres undefined) | 23 µM |  | Activity (MCF7 [4]): inactive |
| 25 µM | 35 µM | Cc1cccc(SC(CC(=O)c2ccccc2)c2ccc(O)cc2)c1 (centres undefined) | 22 µM |  |  |
| 19 µM | 33 µM | O=C(CC(Sc1ccccc1)c1ccc(O)cc1)c1ccccc1 (centres undefined) |  | inactive | IC50 (HEK293 [9]): 31.4 µM |
| 12.5 µM |  | CC/C(=C(\c1ccccc1)c1ccc(OCCN(C)C)cc1)c1ccccc1 [TAMOXIFEN] | 22.5 µM |  | RBA (Rattus norvegicus [10]): 2.2%; Activity (Rattus norvegicus [11]): 155%; inhibition (INH) (Rattus norvegicus [12]): 49% |
| > 50 µM | 28 µM | Cc1ccc(SC(CC(=O)c2ccc(OCCN(C)C)cc2)c2ccccc2)cc1 (centres undefined) |  | inactive | Activity (HEK293 [14]): Non-toxic; RBA (Rattus norvegicus [10]): 0.245%; Activity (Rattus norvegicus [11]): 76%; inhibition (INH) (Rattus norvegicus [12]): 8%; Activity (Rattus norvegicus [13]): inactive; T/C (Bone [7]): 0.845; inhibition (INH) (Bone [8]): 15.5% |
| 32.8 µM | 40.2 µM | CCSC(CC(=O)c1ccc(OCCN2CCCCC2)cc1)c1ccccc1 (centres undefined) | 28.5 µM |  | Activity (HEK293 [14]): Non-toxic; RBA (Rattus norvegicus [10]): 0.175%; Activity (Rattus norvegicus [11]): 134%; inhibition (INH) (Rattus norvegicus [12]): 7%; Activity (Rattus norvegicus [13]): inactive; T/C (Bone [7]): 0.947; inhibition (INH) (Bone [8]): 5.5% |
